This is a sample that favours compounds with a hit; in the whole collection about 1.7% have one here.
Rce1 inh: yeast Rce1p protease inhibitors, primary screen, biochemical, fluorescence, cell-free homogeneous; CAAX prenyl protease 2 (Saccharomyces cerevisiae (strain ATCC 204508 / S288c)), Q03530; yeast membranes, quenched prenylated peptide cleavage fluorescence; calls only; hit rate 0.27% among 290,000; AID 2563, 2010;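 active = fall in fluorescence gain of 50% or more versus controls, with final raw signal at or below 3038400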
RanGTP-Imp inh: inhibitors of RanGTP-importin-beta interaction, primary screen, biochemical, FRET, CFP-Ran, YFP-importin-beta, homogeneous | AID 2216, 2009 | Ran GTPase (GTP-bound) - importin-beta complex | cell-free CFP-Ran/YFP-importin-beta FRET ratio | hit rate 1.1% among 300,000 | inhibition, % (test concentration not listed);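 active = more than half of the replicate wells show a fall in the fluorescence ratio signal beyond about 16%, limit read from the data, passing the limit was not always enough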
Runt-SMMHC FRET: inhibitors of RUNX1 Runt–CBFb-SMMHC binding, primary screen, biochemical, FRET, Cerulean-Runt, Venus-CBFb-SMMHC, uHTS. Runt-related transcription factor 1 (Homo sapiens) + Core-binding factor subunit beta …. Cerulean-Runt/Venus-CBFb-SMMHC FRET ratio 530/480, 1 h. inhibition, % at 20 µM. hit rate 0.74% among 220,000. AID 1434, 2008;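 active = mean inhibition across duplicate retests at 20 µM reaching about 50%, limit read from the data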;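 note: inhibitors lower the FRET ratio by blocking Runt binding to CBFb-SMMHC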
Target sequence (Q01196 whole entry, looked up): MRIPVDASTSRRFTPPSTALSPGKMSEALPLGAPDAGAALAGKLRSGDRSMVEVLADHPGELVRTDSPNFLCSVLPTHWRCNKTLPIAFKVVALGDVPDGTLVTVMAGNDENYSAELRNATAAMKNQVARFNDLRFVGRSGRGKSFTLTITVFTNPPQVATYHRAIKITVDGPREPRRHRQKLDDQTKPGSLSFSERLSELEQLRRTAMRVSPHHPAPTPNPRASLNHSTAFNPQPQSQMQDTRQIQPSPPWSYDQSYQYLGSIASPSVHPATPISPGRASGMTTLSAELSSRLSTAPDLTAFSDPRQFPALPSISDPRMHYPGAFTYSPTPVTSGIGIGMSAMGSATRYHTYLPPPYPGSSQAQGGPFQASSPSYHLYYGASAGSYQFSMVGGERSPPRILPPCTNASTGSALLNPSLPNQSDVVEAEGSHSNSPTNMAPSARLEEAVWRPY
Target sequence (Q13951 whole entry, looked up): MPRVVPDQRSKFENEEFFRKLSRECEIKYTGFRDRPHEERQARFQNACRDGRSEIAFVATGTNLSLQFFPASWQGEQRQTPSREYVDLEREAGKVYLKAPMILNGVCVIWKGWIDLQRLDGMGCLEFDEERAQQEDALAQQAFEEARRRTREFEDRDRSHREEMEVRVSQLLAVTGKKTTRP
Vif inh: HIV Vif self-association inhibitors, primary screen, imaging, HEK293T, single point; inhibition, % at 7.49 µM; HEK293T cells, Vif self-association by quenched fluorescence, 24 h; hit rate 0.35% among 340,000; AID 602346, 2012; in the data active = inhibition above about 50%, passing the limit was not always enough
Runt-CBFb FRET: inhibitors of RUNX1 Runt–CBFb binding, primary screen, biochemical, FRET, Cerulean-Runt, Venus-CBFb, uHTS; Runt-related transcription factor 1 (Homo sapiens) + Core-binding factor subunit beta …; Cerulean-Runt/Venus-CBFb FRET ratio 530/480, 1 h; inhibition, % at 20 µM; hit rate 0.46% among 220,000;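 active = inhibition over about 50% at 20 µM in the single-dose screen, limit read from the data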
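Reagent – Venus-CBFb binding partner, 100 nM · Assay system – Cerulean-tagged RUNX1 Runt domain (FRET donor) fusion protein · Input – 100 nM per protein · Incubation – two 1 h room-temperature incubations shielded from light · Measured by – FRET fluorescence · Medium – Tris buffer pH 7.5 with salts and BSA · Benchmarks – unlabeled CBFb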
Hits are given with their value; i = inactive; ? = inconclusive; nt = no result shown; + = active, no number.

SMILES	Rce1 inh	RanGTP-Imp inh	Runt-SMMHC FRET	Vif inh	Runt-CBFb FRET
CC1CCN(C(=O)C2CCN(S(=O)(=O)c3ccc(-n4cnnn4)cc3)CC2)CC1	+	i	nt	i	nt
CCOc1ccc(NC(=O)CSc2nnc(Cc3csc(C)n3)o2)cc1	i	i	nt	i	nt
O=C(CCNC(=O)N1CC(=O)Nc2ccccc21)NCCc1cccc(F)c1	+	i	nt	i	nt
CC(=O)c1c(N2CCN(CCO)CC2)nc(=S)n(-c2ccccc2)c1C	i	62	92	i	65
CCc1nnc(N2C(=O)c3ccc(Oc4ccc([N+](=O)[O-])cc4)cc3C2=O)s1	i	i	i	i	i
Oc1ccc(-c2c(C3=CCCCC3)sc3ccccc23)cc1	i	i	nt	i	nt
COC(=O)[C@]1(C)N[C@H](CN(C)S(=O)(=O)c2ccc(F)cc2)[C@@H]2C(=O)N(C)C(=O)[C@@H]21	nt	nt	nt	i	nt
CC(=O)c1c(N2CCN(Cc3ccccc3)CC2)nc(=S)n(Cc2ccccc2)c1C	i	68	82	i	75
COc1cccc(CNc2ccc3c(c2)CCC3)c1	i	i	i	60	i
COc1ccc(/C=N/Nc2cc(N3CCCC3)nc(N3CCCC3)n2)cc1	i	60	i	i	i
N[C@@H](Cc1cnc[nH]1)C(=O)Nc1ccc2ccccc2c1	nt	nt	nt	i	nt
Cc1ccc(C(=O)N(c2c(C)n(C)n(-c3ccccc3)c2=O)C(C)C)cc1	i	i	i	i	i
O=S(=O)(c1ccccc1)C1CON(Cc2ccccc2)C1c1ccccc1 (stereo unspecified)	i	i	i	i	i
N=c1c(S(=O)(=O)c2ccc(Cl)cc2)cc2c(=O)n3ccccc3nc2n1CCN1CCOCC1	i	i	62.6	i	89.6
N#Cc1cc2c(=O)n3ccccc3nc2n(CCCn2ccnc2)c1=N	i	140	i	i	i
COc1cccc(CNC(=O)CCC2CCCN(C(=O)C3=CC(=O)CC(C)(C)O3)C2)c1 (stereo unspecified)	i	i	i	i	i
Cn1cccc1C1C=C(c2ccc(C(C)(C)C)cc2)Nc2ncnn21 (stereo unspecified)	i	?	nt	i	nt
O=C(Nc1ccccc1)c1cnc[nH]1	i	i	i	i	89
CCCNC(=O)C(Cc1ccc(C(F)(F)F)cc1)NC(=O)c1ccc(C#N)cc1 (stereo unspecified)	nt	nt	nt	i	nt
CN1CCN(c2nc3ccccn3c(=O)c2C=O)CC1	i	100	nt	i	nt
Cc1cccc(OCc2nnc(SCC(=O)NCc3ccc4c(c3)OCO4)o2)c1	nt	nt	nt	i	nt
COc1ccc(-c2noc(=O)n2CC(=O)N2CCC(Cc3ccccc3)CC2)cc1	i	i	i	i	i
CCN1CCc2c(sc(NC(=O)c3ccc(S(=O)(=O)N4CCCCCC4)cc3)c2C(=O)NC)C1	i	57	nt	i	nt
CC(C)(C)CN1CCNC(=O)C1CC(=O)NCCN1CCCc2ccccc21 (stereo unspecified)	i	i	i	i	i
CCCCCn1c(NC(=O)c2ccco2)c(S(=O)(=O)c2ccc(C)cc2)c2nc3ccccc3nc21	i	80	147	nt	i
SMILES	Rce1 inh	RanGTP-Imp inh	Runt-SMMHC FRET	Vif inh	Runt-CBFb FRET
COc1c(OC)c2[nH]c(=O)cc3c4ccccc4n(c1=O)c23	i	157	nt	i	nt
Cc1cc(C)c2sc(N(CCCN(C)C)C(=O)c3ccc(S(=O)(=O)N(C)Cc4ccccc4)cc3)nc2c1	i	i	nt	i	nt
COC(=O)Nc1nnc(-c2ccncc2)s1	+	i	i	i	i
Cc1cccc(NCN2C(=O)c3ccncc3C2=O)n1	i	19	i	i	i
O=S(=O)(c1ccc(-c2csc(Nc3ccc(Br)cc3)n2)cc1)N1CCCC1	i	i	i	i	i
COc1cc(C(=O)NCCNC(=O)c2ccc(C)nc2)cc(OC)c1OC	i	i	nt	i	nt

Source: PubChem BioAssay
